{"source": "ChEMBL document CHEMBL4765399", "about": "“Design, synthesis, and biological evaluation of 5-((8-methoxy-2-methylquinolin-4-yl)amino)-1H-indole-2-carbohydrazide derivatives as novel Nur77 modulators” (Eur J Med Chem, 2020)", "key": {"HepG2 [1]": {"test_system": "HepG2", "test": "Induction of morphological changes in human HepG2 cells assessed as reduction in cell number at 1 to 2 uM incubated for 6 to 12 hrs by phase contrast microscopic analysis", "format": "functional, cell-based", "details": "dose 1-2 µM, time 6-12 hrs", "in_short": "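HepG2 cells given graded concentrations; morphology monitored at set time points by phase-contrast optical microscopy.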"}, "HepG2 [2]": {"test_system": "HepG2", "test": "Induction of endoplasmic reticulum stress in Nur77 […] human HepG2 cells assessed as bip protein expression at 2 uM incubated for 6 to 12 hrs by Western blot analysis", "format": "functional, cell-based", "details": "time 6-12 hrs", "in_short": "(§1)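 HepG2 and shNur77 HepG2 exposed to DMSO or 2.0 µM for 6 and 12 h; lysates immunoblotted for TRB3, Bip, CHOP and Nur77 (SDS-PAGE, nitrocellulose, overnight primary antibodies, HRP secondary, chemiluminescence).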"}, "HepG2 [3]": {"test_system": "HepG2", "test": "Antitumor activity against human HepG2 cells xenografted in BALB/c mouse assessed as induction of ER stress by measuring increase in TRB3 level in tumor tissue at 10 to 20 mg/kg/day, ip administered for 15 days by immunohistochemical analysis", "format": "functional, organism-based", "details": "dose 10-20 mg/kg/day, time 15.0 day", "in_short": "(§2)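 HepG2 cells (5×10^6) injected subcutaneously into flanks of 4-week-old male Balb/c nude mice. At about 100 mm³, 15 mice were randomized to vehicle, 10 or 20 mg/kg i.p. once daily for 15 days. Tumors were then excised for immunostaining of paraffin sections (5 μm) or for western blot.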"}, "[4]": {"biological_target": "Nuclear receptor subfamily 4immunitygroup A member 1 (Homo sapiens, UniProt P22736)", "sequence (P22736 whole entry)": "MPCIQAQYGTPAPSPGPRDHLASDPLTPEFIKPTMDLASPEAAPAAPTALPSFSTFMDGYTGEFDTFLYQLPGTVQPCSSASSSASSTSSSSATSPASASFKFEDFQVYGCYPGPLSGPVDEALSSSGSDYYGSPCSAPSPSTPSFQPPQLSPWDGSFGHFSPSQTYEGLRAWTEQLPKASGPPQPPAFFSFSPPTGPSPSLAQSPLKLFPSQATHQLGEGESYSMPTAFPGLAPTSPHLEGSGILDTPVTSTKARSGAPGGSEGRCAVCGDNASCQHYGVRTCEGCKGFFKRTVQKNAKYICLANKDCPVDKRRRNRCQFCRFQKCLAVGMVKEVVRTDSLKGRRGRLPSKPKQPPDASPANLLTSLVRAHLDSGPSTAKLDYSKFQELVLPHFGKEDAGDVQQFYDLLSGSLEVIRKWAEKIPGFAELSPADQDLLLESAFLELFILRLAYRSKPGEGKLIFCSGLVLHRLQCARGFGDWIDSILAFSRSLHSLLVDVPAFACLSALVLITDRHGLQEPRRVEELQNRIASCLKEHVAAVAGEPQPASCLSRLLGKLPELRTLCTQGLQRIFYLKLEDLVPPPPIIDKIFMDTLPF", "test": "Modulation of Nur77 in human HepG2 cells assessed as induction of Nur77 translocation into cytoplasm from nucleus at 2 uM incubated for 6 hrs by DAPI staining based immunofluorescence assay", "format": "cell-based", "details": "filed as modulator", "in_short": "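HepG2 exposed to 2.0 µM for set times, fixed (4% paraformaldehyde), permeabilised (0.1% Triton X-100), BSA-blocked, incubated 1 h with anti-Nur77 (1:500) then FITC or Cy3 anti-rabbit IgG; nuclei DAPI-stained; confocal imaging.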"}, "HepG2 [5]": {"test_system": "HepG2", "test": "Induction of apoptosis in human HepG2 cells transfected with shRNA assessed as necrotic cells at 2 uM incubated for 12 hrs by Annexin V-FITC/PI staining based flow cytometry (reference value: 0.15%)", "format": "functional"}, "QGY-7703 [6]": {"test_system": "QGY-7703", "test": "Upregulation of Nur77 expression in human QGY-7703 cells incubated for 6 hrs by Western blot analysis", "format": "functional, cell-based", "details": "dose 0.5-2 µM", "in_short": "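HepG2, QGY-7703 and SMMC-7721 cells treated with the indicated concentrations for 6 h. HepG2 also given 2.0 µM over a time course. Lysis in RIPA with protease and phosphatase inhibitors; 40-80 µg protein by SDS-PAGE, nitrocellulose transfer. Membranes blocked with 5% milk, primary antibody overnight, HRP secondary, chemiluminescence. GAPDH as loading control.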"}, "HepG2 [7]": {"test_system": "HepG2", "test": "Disruption of mitochondrial membrane potential in human HepG2 cells assessed as green fluorescence intensity at 2 uM incubated for 12 hrs by JC-1 staining based flow cytometry (reference value: 41669 units)", "format": "functional"}, "HepG2 [8]": {"test_system": "HepG2", "test": "Antitumor activity against human HepG2 cells xenografted in BALB/c mouse assessed as reduction in PCNA expression in tumor tissue at 10 to 20 mg/kg/day, ip for 15 days by western blot analysis", "format": "functional, organism-based", "details": "dose 10-20 mg/kg/day, time 15.0 day", "in_short": "as §2"}, "SMMC-7721 [9]": {"test_system": "SMMC-7721", "test": "Induction of endoplasmic reticulum stress in human SMMC-7721 cells assessed as increase in TRB3 protein expression incubated for 12 hrs by Western blot analysis", "format": "functional, cell-based", "details": "dose 0.5-2 µM", "in_short": "(§3)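 HepG2, QGY-7703 and SMMC-7721 treated with graded concentrations for 12 h. Lysed in RIPA with inhibitors; 40-80 µg protein separated by SDS-PAGE, blotted to nitrocellulose, blocked 1 h in 5% milk, primary antibodies overnight (LC3, Beclin1, Bip, CHOP, TRB3), HRP secondaries, chemiluminescence.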"}, "HepG2 [10]": {"test_system": "HepG2", "test": "Induction of apoptosis in human HepG2 cells assessed as cleaved caspase-9 expression at 2 uM pretreated with ER stress inhibitor, 4-PBA for 2 hrs followed by incubation with compound for 12 hrs by Western blot analysis", "format": "functional, cell-based", "in_short": "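HepG2 cells grown to confluence were pretreated 2 h with 2 mM 3-MA (autophagy inhibitor) or 2 mM 4-PBA (ER stress inhibitor), then exposed to compound for 12 h. Proteins (40–80 µg, RIPA lysate) were resolved by SDS-PAGE and blotted for PARP, cleaved caspase-3/-9, Bcl-2 and Bax, with chemiluminescent detection.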"}, "HepG2 [11]": {"test_system": "HepG2", "test": "Induction of apoptosis in human HepG2 cells assessed as early apoptotic cells at 1 uM incubated for 12 hrs by Annexin V-FITC/PI staining based flow cytometry (reference value: 3.99%)", "format": "functional"}, "SMMC-7721 [12]": {"test_system": "SMMC-7721", "test": "Inhibition of colony formation in human SMMC-7721 cells at 2 uM incubated for 24 hrs measured after cell culturing for 15 days in normal medium by crystal violet staining based assay", "format": "functional", "details": "time 16.0 day", "in_short": "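500 HepG2, QGY-7703 or SMMC-7721 cells per well allowed to attach 24 h, exposed to DMSO or 2.0 µM for 24 h, then grown 15 days in plain medium. Colonies fixed 30 min in 4% paraformaldehyde, stained 15 min with 0.1% crystal violet, photographed and counted.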"}, "SMMC-7721 [13]": {"test_system": "SMMC-7721", "test": "Induction of autophagy in human SMMC-7721 cells assessed as increase in Beclin 1 expression measured at 12 hrs by Western blot analysis", "format": "functional, cell-based", "details": "dose 0.5-2 µM", "in_short": "as §3"}, "HepG2 [14]": {"test_system": "HepG2", "test": "Induction of autophagy in human HepG2 cells assessed as increase in LC3-II expression measured after 12 hrs by Western blot analysis", "format": "functional, cell-based", "details": "dose 0.5-2 µM", "in_short": "as §3"}, "HepG2 [15]": {"test_system": "HepG2", "test": "Antiproliferative activity against human HepG2 cells assessed as reduction in cell viability incubated for 48 hrs by MTT assay", "format": "functional, cell-based", "details": "HepG2, 48 h", "in_short": "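MTT assay after 48 h exposure at six concentrations, range chosen by cytotoxicity. Inhibition = (ODcontrol − ODtest)/ODcontrol × 100%; IC50 is the concentration halving OD versus untreated cells. Means ± SD of three independent determinations. HepG2 and SMMC-7721 grown in DMEM, QGY-7703 and LO2 in RPMI 1640, with 10% FBS at 37 °C.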"}, "QGY-7703 [16]": {"test_system": "QGY-7703", "test": "Induction of autophagy in human QGY-7703 cells assessed as increase in LC3-II expression measured after 12 hrs by Western blot analysis", "format": "functional, cell-based", "details": "dose 0.5-2 µM", "in_short": "as §3"}, "HepG2 [17]": {"test_system": "HepG2", "test": "Induction of endoplasmic reticulum stress in Nur77 […] human HepG2 cells assessed as TRB3 protein expression at 2 uM incubated for 12 hrs by Western blot analysis", "format": "functional, cell-based", "in_short": "as §1"}, "HepG2 [18]": {"test_system": "HepG2", "test": "Antitumor activity against human HepG2 cells xenografted in BALB/c mouse assessed as tumor growth inhibition at 10 mg/kg/day, ip administered for 15 days", "format": "functional", "details": "360 h, time 15 day", "in_short": "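Subcutaneous flank xenograft of 5×10^6 HepG2 cells in 4-week-old male Balb/c nude mice. At about 100 mm³, 15 mice were randomized into three groups: vehicle, 10 or 20 mg/kg i.p. daily for 15 days. Tumor size was measured every day, and tumors were excised and weighed at the end.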"}, "HepG2 [19]": {"test_system": "HepG2", "test": "Induction of apoptosis in human HepG2 cells assessed as live cells at 2 uM incubated for 12 hrs by Annexin V-FITC/PI staining based flow cytometry (reference value: 90.7 to 94%)", "format": "functional"}}, "note": "The source made the active and inactive calls. The rule behind the calls is not given here.", "data": [{"smiles": "COc1cccc2c(Nc3ccc4[nH]c(C(=O)N/N=C/c5ccc(SC)cc5)cc4c3)cc(C)nc12", "values": [{"measurement": "Activity", "setting": "HepG2 [1]", "value": "Active"}, {"measurement": "Activity", "setting": "HepG2 [2]", "value": "inactive"}, {"measurement": "Activity", "setting": "HepG2 [3]", "value": "Active"}, {"measurement": "Activity", "setting": "[4]", "value": "Active"}, {"measurement": "Activity", "setting": "HepG2 [5]", "value": 0.16, "unit": "%"}, {"measurement": "Activity", "setting": "QGY-7703 [6]", "value": "Dose-dependent effect"}, {"measurement": "Activity", "setting": "HepG2 [7]", "value": 71731, "unit": "U"}, {"measurement": "Activity", "setting": "HepG2 [8]", "value": "Active"}, {"measurement": "Activity", "setting": "SMMC-7721 [9]", "value": "Dose-dependent effect"}, {"measurement": "Activity", "setting": "HepG2 [10]", "value": "inactive"}, {"measurement": "Activity", "setting": "HepG2 [11]", "value": 18.5, "unit": "%"}, {"measurement": "inhibition", "setting": "SMMC-7721 [12]", "value": "Active"}, {"measurement": "Activity", "setting": "SMMC-7721 [13]", "value": "Dose-dependent effect"}, {"measurement": "Activity", "setting": "HepG2 [14]", "value": "Dose-dependent effect"}, {"measurement": "IC50", "setting": "HepG2 [15]", "value": 600, "unit": "nM"}, {"measurement": "Activity", "setting": "QGY-7703 [16]", "value": "Dose-dependent effect"}, {"measurement": "Activity", "setting": "HepG2 [17]", "value": "inactive"}, {"measurement": "inhibition in vivo at 10 mg/kg/day", "setting": "HepG2 [18]", "value": 36.7, "unit": "%"}, {"measurement": "Activity", "setting": "HepG2 [19]", "value": 8.8, "unit": "%"}]}]}
